Data taken from ChEMBL document CHEMBL3124890, “SAR studies on trisubstituted benzimidazoles as inhibitors of Mtb FtsZ for the development of novel antitubercular agents” (J Med Chem, 2013).
≈ marks a conversion by molar mass, not a printed value.

Tests used:
Vero = experiment: Cytotoxicity against Vero cells after 3 days by Alamar Blue assay; type: cell-based; settings: Chlorocebus sabaeus, 72 h
Method in brief: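 Vero (African green monkey kidney epithelial) cells were grown without CO₂ in L15 with antibiotics and heat-inactivated calf serum. Cells in medium with 2X Alamar Blue were added at 1.3×10^4 cells/well to 2-fold serial drug dilutions. Plates were incubated 3 days at 37 °C, and IC50 was calculated per the manufacturer's directions.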

[1] = test system: Mycobacterium tuberculosis; experiment: […]; type: functional
Method in brief: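 Strains were grown at 37 °C in 7H9 Middlebrook broth with 10% OADC, 0.05% Tween and 0.2% glycerol. Compounds were dissolved in DMSO and serially diluted 2-fold, then bacteria were added. Plates were incubated 6 days at 37 °C, then 24 h more with Alamar Blue. MIC was the lowest concentration (μg/mL) that prevented the colour change. Run in triplicate.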

Structure (SMILES)	IC50 (Vero)	MIC ([1]; H37Rv, 144 h)	MIC ([1]; W210, 144 h)
CN(C)c1cc2[nH]c(C3CCCCC3)nc2cc1NC(=O)OCc1ccccc1	> 100 µg/mL	0.16 µg/mL (≈ 0.408 µM)	–
CN(C)c1cc2[nH]c(C3CCCCC3)nc2cc1NC(=O)c1ccc(F)cc1F	> 100 µg/mL	0.31 µg/mL (≈ 0.778 µM)	–
O=C(Nc1cc2nc(C3CCCCC3)[nH]c2cc1N1CCCC1)OCC(F)(F)F	> 100 µg/mL	0.31 µg/mL (≈ 0.755 µM)	–
Cc1ccc(C(=O)Nc2cc3nc(C4CCCCC4)[nH]c3cc2N(C)C)cc1	> 100 µg/mL	0.31 µg/mL (≈ 0.823 µM)	–
CCCCOC(=O)Nc1cc2nc(C3CCCCC3)[nH]c2cc1N1CCCC1	–	0.39 µg/mL (≈ 1.01 µM)	–
CCCNC(=O)Nc1cc2nc(C3CCCCC3)[nH]c2cc1N1CCCC1	> 100 µg/mL	100 µg/mL (≈ 271 µM)	–
COc1ccc(CC(=O)Nc2cc3nc(C4CCCCC4)[nH]c3cc2N(C)C)cc1	> 100 µg/mL	> 100 µg/mL	–
CN(C)c1cc2[nH]c(C3CCCCC3)nc2cc1NC(=O)c1ccc(OC(F)F)cc1	> 100 µg/mL	0.31 µg/mL (≈ 0.723 µM)	–
CN(C)c1cc2[nH]c(C3CCCCC3)nc2cc1NC(=O)c1ccc(C(C)(C)C)cc1	> 100 µg/mL	1.56 µg/mL (≈ 3.73 µM)	–
CCCCNC(=O)Nc1cc2nc(C3CCCCC3)[nH]c2cc1N(C)C	> 100 µg/mL	6.25 µg/mL (≈ 17.5 µM)	–
COc1ccc(C(=O)Nc2cc3nc(C4CCCCC4)[nH]c3cc2N(C)C)cc1	> 100 µg/mL	0.31 µg/mL (≈ 0.79 µM)	–
CCCN(CCC)c1cc2[nH]c(C3CCCCC3)nc2cc1NC(=O)OCc1ccccc1	> 100 µg/mL	> 100 µg/mL	–
O=C(Nc1cc2nc(C3CCCCC3)[nH]c2cc1N1CCCC1)c1ccc(Br)cc1	> 100 µg/mL	1.56 µg/mL (≈ 3.34 µM)	–
CCN(CC)c1cc2[nH]c(C3CCCCC3)nc2cc1NC(=O)OCCOCCOC	> 100 µg/mL	12.5 µg/mL (≈ 28.9 µM)	–
CCCCOC(=O)Nc1cc2nc(C3CCCCC3)[nH]c2cc1N(CC)CC	> 100 µg/mL	–	1.25 µg/mL (≈ 3.23 µM)
CN(C)c1cc2[nH]c(C3CCCCC3)nc2cc1NC(=O)c1ccco1	> 100 µg/mL	6.25 µg/mL (≈ 17.7 µM)	–
CCCCNC(=O)Nc1cc2nc(C3CCCCC3)[nH]c2cc1N1CCCC1	> 100 µg/mL	25 µg/mL (≈ 65.2 µM)	–
Cc1ccc(C(=O)Nc2cc3nc(C4CCCCC4)[nH]c3cc2N2CCCC2)cc1	> 100 µg/mL	3.13 µg/mL (≈ 7.78 µM)	–
CCCCNC(=O)Nc1cc2nc(C3CCCCC3)[nH]c2cc1N(CC)CC	> 100 µg/mL	> 100 µg/mL	–
CCN(CC)c1cc2[nH]c(C3CCCCC3)nc2cc1NC(=O)c1ccc(OC(F)F)cc1	> 100 µg/mL	> 100 µg/mL	–
CN(C)c1cc2[nH]c(C3CCCCC3)nc2cc1NC(=O)c1cccs1	> 100 µg/mL	5 µg/mL (≈ 13.6 µM)	–

Structure (SMILES)	IC50 (Vero)	MIC ([1]; H37Rv, 144 h)	MIC ([1]; W210, 144 h)
CCCOCC(=O)Nc1cc2nc(C3CCCCC3)[nH]c2cc1N(C)C	< 50 µg/mL	6.25 µg/mL (≈ 17.4 µM)	–
NNC(=O)c1ccncc1 [ISONIAZID]	–	0.013 µg/mL (≈ 0.0948 µM)	0.01 µg/mL (≈ 0.0729 µM)
CCOCCOC(=O)Nc1cc2nc(C3CCCCC3)[nH]c2cc1N1CCCC1	> 100 µg/mL	1.56 µg/mL (≈ 3.89 µM)	–
O=C(Nc1cc2nc(C3CCCCC3)[nH]c2cc1N1CCCC1)OCc1ccccc1	–	3.13 µg/mL (≈ 7.48 µM)	–
CCN(CC)c1cc2[nH]c(C3CCCCC3)nc2cc1NC(=O)c1ccc(N(C)C)cc1	–	12.5 µg/mL (≈ 28.8 µM)	–
CCCCOC(=O)Nc1cc2nc(C3CCCCC3)[nH]c2cc1N(C)CCN(C)C	> 100 µg/mL	> 100 µg/mL	–
CCCCOC(=O)Nc1cc2nc(C3CCCCC3)[nH]c2cc1N(CC)CCN(CC)CC	> 50 µg/mL	50 µg/mL (≈ 109 µM)	–
CCCOCC(=O)Nc1cc2nc(C3CCCCC3)[nH]c2cc1N1CCCC1	> 100 µg/mL	12.5 µg/mL (≈ 32.5 µM)	–
CCN(CC)c1cc2[nH]c(C3CCCCC3)nc2cc1NC(=O)c1ccc(F)cc1F	> 100 µg/mL	> 100 µg/mL	–
CCCC(C)OC(=O)Nc1cc2nc(C3CCCCC3)[nH]c2cc1N(CC)CC (stereo not drawn)	> 100 µg/mL	> 50 µg/mL	–
CCCc1ccc(C(=O)Nc2cc3nc(C4CCCCC4)[nH]c3cc2N(CC)CC)cc1	–	> 100 µg/mL	–
CCOCCOC(=O)Nc1cc2nc(C3CCCCC3)[nH]c2cc1N(C)C	> 100 µg/mL	0.31 µg/mL (≈ 0.828 µM)	–
CN(C)c1cc2[nH]c(C3CCCCC3)nc2cc1NC(=O)c1ccc(OC(F)(F)F)cc1	> 100 µg/mL	0.16 µg/mL (≈ 0.358 µM)	–
CCCCCC(=O)Nc1cc2nc(C3CCCCC3)[nH]c2cc1N(C)C	> 100 µg/mL	1.25 µg/mL (≈ 3.51 µM)	–
CCc1ccc(C(=O)Nc2cc3nc(C4CCCCC4)[nH]c3cc2N(CC)CC)cc1	> 100 µg/mL	1.56 µg/mL (≈ 3.73 µM)	–
CCN(CC)c1cc2[nH]c(C3CCCCC3)nc2cc1NC(=O)c1ccc(Br)cc1	> 100 µg/mL	100 µg/mL (≈ 213 µM)	–
CCOc1ccc(C(=O)Nc2cc3nc(C4CCCCC4)[nH]c3cc2N(CC)CC)cc1	> 100 µg/mL	> 100 µg/mL	–
CCN(CC)c1cc2[nH]c(C3CCCCC3)nc2cc1NC(=O)NCc1ccccc1	> 100 µg/mL	> 100 µg/mL	–
COc1ccc(C(=O)Nc2cc3nc(C4CCCCC4)[nH]c3cc2N2CCCC2)cc1	> 100 µg/mL	6.25 µg/mL (≈ 14.9 µM)	–
CCN(CC)c1cc2[nH]c(C3CCCCC3)nc2cc1NC(=O)c1cccc(Br)c1	> 100 µg/mL	> 100 µg/mL	–
CCCCCC(=O)Nc1cc2nc(C3CCCCC3)[nH]c2cc1N(CC)CC	–	12.5 µg/mL (≈ 32.5 µM)	–

Structure (SMILES)	IC50 (Vero)	MIC ([1]; H37Rv, 144 h)	MIC ([1]; W210, 144 h)
CN(C)c1cc2[nH]c(C3CCCCC3)nc2cc1NC(=O)c1ccc(Br)cc1	> 100 µg/mL	0.31 µg/mL (≈ 0.702 µM)	–
CCCCOC(=O)Nc1cc2nc(C3CCCCC3)[nH]c2cc1N(CC)CCN(C)C	> 100 µg/mL	100 µg/mL (≈ 233 µM)	–
COCCOC(=O)Nc1cc2nc(C3CCCCC3)[nH]c2cc1N1CCCC1	> 100 µg/mL	3.13 µg/mL (≈ 8.1 µM)	–
CN(C)c1cc2[nH]c(C3CCCCC3)nc2cc1NC(=O)c1ccccc1	> 100 µg/mL	1.56 µg/mL (≈ 4.3 µM)	–
CCN(CC)c1cc2[nH]c(C3CCCCC3)nc2cc1NC(=O)c1ccc(OC)cc1	–	1.56 µg/mL (≈ 3.71 µM)	–
CCOCCOC(=O)Nc1cc2nc(C3CCCCC3)[nH]c2cc1N(CC)CC	> 100 µg/mL	1.56 µg/mL (≈ 3.88 µM)	–
O=C(Nc1cc2nc(C3CCCCC3)[nH]c2cc1N1CCCC1)c1ccccc1	> 100 µg/mL	6.25 µg/mL (≈ 16.1 µM)	–
C=Cc1cccc(C(=O)Nc2cc3nc(C4CCCCC4)[nH]c3cc2N(CC)CC)c1	> 100 µg/mL	25 µg/mL (≈ 60 µM)	–
CCN(CC)c1cc2[nH]c(C3CCCCC3)nc2cc1NC(=O)OCC(F)(F)F	> 100 µg/mL	1.56 µg/mL (≈ 3.78 µM)	–
CN(C)c1cc2[nH]c(C3CCCCC3)nc2cc1NC(=O)c1ccc(F)cc1	> 100 µg/mL	0.63 µg/mL (≈ 1.66 µM)	–
CCN(CC)c1cc2[nH]c(C3CCCCC3)nc2cc1NC(=O)c1ccc(F)cc1	> 100 µg/mL	> 100 µg/mL	–
CN(C)c1cc2[nH]c(C3CCCCC3)nc2cc1NC(=O)c1cccc(Br)c1	> 100 µg/mL	3.13 µg/mL (≈ 7.09 µM)	–
CCCN(CCC)c1cc2[nH]c(C3CCCCC3)nc2cc1NC(=O)c1ccccc1	> 100 µg/mL	> 100 µg/mL	–
CCCOCC(=O)Nc1cc2nc(C3CCCCC3)[nH]c2cc1N(CC)CC	> 100 µg/mL	25 µg/mL (≈ 64.7 µM)	–
CCCc1ccc(C(=O)Nc2cc3nc(C4CCCCC4)[nH]c3cc2N(C)C)cc1	> 100 µg/mL	0.63 µg/mL (≈ 1.56 µM)	–
CCN(CC)c1cc2[nH]c(C3CCCCC3)nc2cc1NC(=O)c1ccc(OC(F)(F)F)cc1	> 100 µg/mL	> 100 µg/mL	–
O=C(NCc1ccccc1)Nc1cc2nc(C3CCCCC3)[nH]c2cc1N1CCCC1	> 100 µg/mL	25 µg/mL (≈ 59.9 µM)	–
CCN(CC)c1cc2[nH]c(C3CCCCC3)nc2cc1NC(=O)c1cnccn1	> 100 µg/mL	10 µg/mL (≈ 25.5 µM)	–
CCCCCC(=O)Nc1cc2nc(C3CCCCC3)[nH]c2cc1N1CCCC1	> 100 µg/mL	6.25 µg/mL (≈ 16.3 µM)	–
CCCCOC(=O)Nc1cc2nc(C3CCCCC3)[nH]c2cc1N(CCC)CCC	> 100 µg/mL	6.25 µg/mL (≈ 15.1 µM)	–
